Structures are written as SMILES.

A short description of data set [1]: Compound administered orally at a dose of 5 mg/kg was evaluated for salidiuretic activity measured as sodium ion excretion in Rat. The arrangement: dose 5 mg/kg. The settings on record: Urine. The data set is classed as organism-based. In outline:
(§1)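 Female Charles-River rats (150–170 g), overnight on sugar diet with water ad libitum. Compound dissolved in DMF, diluted with water containing Tween 80 (final 4% DMF), given po in 5.0 mL; concurrent vehicle placebo. Three rats per metabolism cage; 0–5 h urine analysed for Na+, K+, Cl-. Values: mequiv × 100 per cage, geometric means of three cages per dose; scored 0–6 by Na+.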

Data set [2] relates to Rattus norvegicus. The data set is described as follows: Evaluated for salidiuretic activity measured as sodium ion excretion in Rat, administered orally at a dose of 50 mg/kg. The settings on record: route oral. The data set is classed as functional, Urine. Also on record: unit not given beside the values. A digest of the protocol:
as §1

The subject of data set [3] is Canis familiaris. As to the kind of experiment: Compound administered intravenously at a dose of 5 mg/kg was evaluated for salidiuretic activity measured as sodium ion excretion in Dog; act above 5 mg/kg. The data set is classed as ADME, organism-based, Canis lupus familiaris, Urine. The settings on record: in vivo, iv. A digest of the protocol:
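Conditioned female mongrel dogs, postabsorptive, water-loaded (500 mL po) 1 h before sodium pentobarbital anesthesia (30 mg/kg iv). Bladder catheter; creatinine 4 g sc; phosphate–mannitol buffer pH 7.4 infused (3.0 mL/min) throughout. […] Urine Na+ measured; response scored 0–6.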

A short description of data set [4]: Evaluated for salidiuretic activity measured as sodium ion excretion in Rat, administered orally at a dose of 16.5 mg/kg. The data set is classed as organism-based. The arrangement: dose 16.5 mg/kg. The following applies: Urine. In outline: as §1
The test system of data set [5] is Rattus norvegicus. As to the kind of experiment: Compound administered orally at a dose of 81 mg/kg was evaluated for salidiuretic activity measured as sodium ion excretion in Rat. The data set is classed as ADME, organism-based, Urine. The arrangement: dose 81 mg/kg, route oral; unit not given beside the values. The settings on record: in vivo, po. A digest of the protocol:
as §1

Data set [6] has as its system Canis familiaris. The data set is described as follows: Oral diuretic activity was evaluated by measuring Cl- excretion in dog at 1.8 mg/kg after […] ( 0-6 hr). The data set is classed as ADME, organism-based, Canis lupus familiaris, Urine. The arrangement: dose 1.8 mg/kg, route intraperitoneal. The following applies: in vivo.
The subject of data set [7] is Canis familiaris. As to the kind of experiment: Oral diuretic activity was evaluated by measuring Cl- excretion in dog at 0.6 mg/kg after […] ( 0-6 hr). Type of data set: ADME, organism-based, Canis lupus familiaris, Urine. The arrangement: dose 0.6 mg/kg, route intraperitoneal. The following applies: in vivo.
Data set [8] deals with Rattus norvegicus. As to the kind of experiment: Oral diuretic activity was evaluated by measuring Cl- excretion in Rat at 9 mg/kg […] ( 0-5 hr). The following applies: in vivo. Also on record: dose 9 mg/kg. Type of data set: ADME, organism-based, Urine. A digest of the protocol:
(§2)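 Female Charles-River rats (150–170 g) were kept overnight on a sugar diet with water ad libitum. Test substance was dissolved in DMF and diluted with water containing Tween 80 to a final 4% DMF vehicle, then given po in 5.0 mL. Rats were housed three per metabolism cage, and 0–5 h urine was assayed for Na⁺, K⁺ and Cl⁻ alongside concurrent placebo groups. Values are mequiv × 100 per cage, geometric means of three cages per dose.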

Data set [9] deals with Rattus norvegicus. As to the kind of experiment: Oral diuretic activity was evaluated by measuring K+ excretion in Rat at 27 mg/kg after po administration ( 0-5 hr). The following applies: in vivo.
Data set [10] concerns Canis familiaris. The data set is described as follows: Oral diuretic activity was evaluated by measuring Cl- excretion in dog at 5.4 mg/kg after […] ( 0-6 hr). Type of data set: ADME, organism-based, Canis lupus familiaris, Urine. Also on record: dose 5.4 mg/kg, route intraperitoneal. The following applies: in vivo.
Data set [11] deals with Canis familiaris. The data set is described as follows: Oral diuretic activity was evaluated by measuring Cl- excretion in dog at 16.2 mg/kg after […] ( 0-6 hr). Type of data set: ADME, organism-based, Canis lupus familiaris, Urine. The arrangement: dose 16.2 mg/kg, route intraperitoneal. The settings on record: in vivo.
In data set [12] the test system is Canis familiaris. The data set is described as follows: Oral diuretic activity was evaluated by measuring Na+ excretion in dog at 1.8 mg/kg after […] ( 0-6 hr). The data set is classed as ADME, organism-based, Canis lupus familiaris, Urine. Also on record: dose 1.8 mg/kg. The following applies: in vivo. In outline:
(§3)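 Dogs; spontaneous urine was pooled with bladder urine drained by catheter at the end of 6 h. Urine volume was measured, and aliquots were assayed for Na+, K+ and Cl− by standard methods. Values are geometric means, expressed as mequiv over 0–6 h.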

Data set [13] has as its system Canis familiaris. As to the kind of experiment: Oral diuretic activity was evaluated by measuring K+ excretion in dog at 16.2 mg/kg after ip administration ( 0-6 hr). The arrangement: dose 16.2 mg/kg, route intraperitoneal. The data set is classed as ADME, organism-based, Canis lupus familiaris, Urine. The following applies: in vivo. In outline:
(§4)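 Spontaneous urine was pooled with bladder urine collected by catheterization at 6 h. Volume was measured and Na+, K+ and Cl− were determined by standard methods. Values are geometric means.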

The subject of data set [14] is Canis familiaris. As to the kind of experiment: Oral diuretic activity was evaluated by measuring Na+ excretion in dog at 5.4 mg/kg after ip administration ( 0-6 hr). Type of data set: ADME, organism-based, Canis lupus familiaris, Urine. Also on record: dose 5.4 mg/kg, route intraperitoneal. The settings on record: in vivo. A digest of the protocol:
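Urine collected over 0–6 h: spontaneous voids were pooled with bladder urine taken by catheterization at 6 h. Urine volume was measured, and aliquots were analysed for Na+, K+ and Cl− by standard methods. Electrolyte excretion is reported as geometric means.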

Data set [15] deals with Rattus norvegicus. As to the kind of experiment: Compound administered orally at a dose of 1 mg/kg was evaluated for salidiuretic activity measured as sodium ion excretion in Rat. The following applies: in vivo, po.
In data set [16] the test system is Rattus norvegicus. As to the kind of experiment: Oral diuretic activity was evaluated by measuring Na+ excretion in Rat at 27 mg/kg […] ( 0-5 hr). The data set is classed as ADME, organism-based, Urine. The arrangement: dose 27 mg/kg. In outline:
(§5)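 Female Charles-River rats (150–170 g) were kept overnight on a sugar diet with water ad libitum. Compound was dissolved in DMF, then diluted with water containing Tween 80 (3 drops/100 mL) to a final 4% DMF, and given po in 5.0 mL. Rats were housed three per metabolism cage. Urine from 0–5 h was analysed for Na+, K+ and Cl−, with concurrent placebo controls. Values are mequiv × 100 per cage, geometric mean of three cages per dose.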

Data set [17] concerns Rattus norvegicus. The data set is described as follows: Oral diuretic activity was evaluated by measuring K+ excretion in Rat at 3 mg/kg after […] ( 0-5 hr). The data set is classed as ADME, organism-based, Urine. Also on record: dose 3 mg/kg. A digest of the protocol: as §2
Data set [18] deals with Rattus norvegicus. As to the kind of experiment: Oral diuretic activity was evaluated by measuring Na+ excretion in Rat at 81 mg/kg […] ( 0-5 hr). The data set is classed as ADME, organism-based, Urine. Also on record: dose 81 mg/kg. A digest of the protocol:
as §5

The subject of data set [19] is Rattus norvegicus. As to the kind of experiment: Oral diuretic activity was evaluated by measuring K+ excretion in Rat at 9 mg/kg […] ( 0-5 hr). Type of data set: ADME, organism-based, Urine. The arrangement: dose 9 mg/kg. A digest of the protocol:
as §2

For data set [20], the system named is Rattus norvegicus. The data set is described as follows: Oral diuretic activity was evaluated by measuring K+ excretion in Rat at 81 mg/kg […] ( 0-5 hr). The data set is classed as ADME, organism-based, Urine. Also on record: dose 81 mg/kg. In outline: as §2
The test system of data set [21] is Canis familiaris. The data set is described as follows: Oral diuretic activity was evaluated by measuring K+ excretion in dog at 1.8 mg/kg after ip administration ( 0-6 hr). Type of data set: ADME, organism-based, Canis lupus familiaris, Urine. Also on record: dose 1.8 mg/kg, route intraperitoneal. The settings on record: in vivo. A digest of the protocol: as §4

Data set [22] has as its system Rattus norvegicus. As to the kind of experiment: Oral diuretic activity was evaluated by measuring Na+ excretion in Rat at 3 mg/kg […] ( 0-5 hr). Type of data set: ADME, organism-based, Urine. The arrangement: dose 3 mg/kg. The settings on record: in vivo, ip. A digest of the protocol:
as §5

The test system of data set [23] is Canis familiaris. The data set is described as follows: Oral diuretic activity was evaluated by measuring Na+ excretion in dog at 0.6 mg/kg after ip administration ( 0-6 hr). The settings on record: in vivo. The arrangement: dose 0.6 mg/kg, route intraperitoneal. The data set is classed as ADME, organism-based, Canis lupus familiaris, Urine. A digest of the protocol: as §4

The subject of data set [24] is Rattus norvegicus. The data set is described as follows: Oral diuretic activity was evaluated by measuring Cl- excretion in Rat at 3 mg/kg after […] ( 0-5 hr). Type of data set: ADME, organism-based, Urine. The arrangement: dose 3 mg/kg, route intraperitoneal. The following applies: in vivo.
The subject of data set [25] is Canis familiaris. The data set is described as follows: Oral diuretic activity was evaluated by measuring Na+ excretion in dog at 16.2 mg/kg after […] ( 0-6 hr). Type of data set: ADME, organism-based, Canis lupus familiaris, Urine. Also on record: dose 16.2 mg/kg. The settings on record: in vivo. A digest of the protocol: as §3
In data set [26] the test system is Rattus norvegicus. As to the kind of experiment: Oral diuretic activity was evaluated by measuring Cl- excretion in Rat at 27 mg/kg after […] ( 0-5 hr). The settings on record: in vivo. The data set is classed as ADME, organism-based, Urine. Also on record: dose 27 mg/kg, route intraperitoneal.
In data set [27] the test system is Rattus norvegicus. The data set is described as follows: Maximum fall in mean arterial blood pressure was measured in SH rats when compound was administered at 20 mg/kg perorally. The data set is classed as functional. The following applies: route oral.
Data set [28] deals with Rattus norvegicus. The data set is described as follows: Oral diuretic activity was evaluated by measuring Cl- excretion in Rat at 81 mg/kg after po administration ( 0-5 hr). The following applies: in vivo.
Data set [29] relates to Rattus norvegicus. As to the kind of experiment: Oral diuretic activity was evaluated by measuring Na+ excretion in Rat at 9 mg/kg […] ( 0-5 hr). The arrangement: dose 9 mg/kg. Type of data set: ADME, organism-based, Urine. The following applies: in vivo, ip. A digest of the protocol: as §5
Data set [30] deals with Canis familiaris. The data set is described as follows: Oral diuretic activity was evaluated by measuring K+ excretion in dog at 5.4 mg/kg after ip administration ( 0-6 hr). The arrangement: dose 5.4 mg/kg, route intraperitoneal. The settings on record: in vivo. Type of data set: ADME, organism-based, Canis lupus familiaris, Urine. In outline: as §4
For data set [31], the system named is Canis familiaris. The data set is described as follows: Oral diuretic activity was evaluated by measuring K+ excretion in dog at 0.6 mg/kg after […] ( 0-6 hr). Type of data set: ADME, organism-based, Canis lupus familiaris, Urine. The arrangement: dose 0.6 mg/kg, route intraperitoneal. The settings on record: in vivo.

For the molecule `NCc1cc(Cl)cc(Cl)c1O`, the Diuretic activity in data set [1] was 0.4; in the data set on Rattus norvegicus [2], 1.8; in the data set with Canis familiaris [3], “active above 5 mg/kg”; in [4], 0.6; in the data set with Rattus norvegicus [5], 2.4.
As to `CCc1c(Cl)c(C)c(CN)c(O)c1Cl.Cl`, the Diuretic activity with Canis familiaris [6] came to 22.93; in data set [1] it was 2.6; in the data set with Canis familiaris [7], 9.91; in the data set with Rattus norvegicus [8], 2.84; in the data set on Rattus norvegicus [2], 3.6; in the data set on Rattus norvegicus [9] it was 0.55. In addition, the Diuretic activity in the data set with Canis familiaris [10] is on record as 37.15; in the data set with Canis familiaris [11] it was 38.78; with Canis familiaris [12], 19.43; in the data set with Canis familiaris [13], 6.25; in the data set with Canis familiaris [14], 33.15; in the data set on Rattus norvegicus [15], 0.7. Moreover, the Diuretic activity in the data set on Rattus norvegicus [16] is given as 2.17; in the data set with Rattus norvegicus [17], 0.44; in the data set on Rattus norvegicus [18], 2.29; in the data set on Rattus norvegicus [19], 0.56; in the data set with Rattus norvegicus [20], 0.44; in the data set on Canis familiaris [21] it was 3.62. In addition, the Diuretic activity is 1.14 in the data set on Rattus norvegicus [22]; 8.12 in the data set on Canis familiaris [23]; 1.62 in the data set on Rattus norvegicus [24]; 3.3 in data set [4]; 33.33 in the data set on Canis familiaris [25]; 3.14 with Rattus norvegicus [26]. Besides, the Diuretic activity is reported as 3.2 with Rattus norvegicus [28], 2.02 in the data set on Rattus norvegicus [29], 5.9 with Canis familiaris [30] and 2.01 in the data set with Canis familiaris [31]. Further, the MAP in the data set with Rattus norvegicus [27] is on record as 10 mmHg.

The values above are taken from ChEMBL document CHEMBL1121573, “2-(Aminomethyl)phenols, a new class of saluretic agents. 1. Effects of nuclear substitution” (J Med Chem, 1980).
